Reference: ChEMBL document CHEMBL2440074, “An epoxyisoprostane is a major regulator of endothelial cell function” (J Med Chem, 2013)
Calls of active or inactive are those of the source. The calls are words filed in the database; no cut-off is given here.

How the values were obtained:
Assay type in all cases: functional
Homo sapiens [1] = species: Homo sapiens; assay: Induction of HO-1 expression in HAEC at 3 uM after 4 hrs by qPCR analysis
Method in brief: (§1)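 Cultured HAECs, switched overnight to M199/10% FBS, exposed for 4 h to 3 μM lipid in M199 with 1% FBS, duplicate/replicate wells. Cells scraped, mRNA quantified by qPCR with GAPDH normalization; fold change of treated over untreated cells.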

Homo sapiens [2] = species: Homo sapiens; assay: Induction of ATF-3 expression in HAEC at 3 uM after 4 hrs by qPCR analysis; method in brief: as §1
Homo sapiens [3] = species: Homo sapiens; assay: Induction of HSP1A1 expression in HAEC at 3 uM after 4 hrs by qPCR analysis
Homo sapiens [4] = species: Homo sapiens; assay: Induction of IL-8 expression in HAEC at 3 uM after 4 hrs by qPCR analysis; method in brief: as §1
Homo sapiens [5] = species: Homo sapiens; assay: Induction of CXCL1 expression in HAEC at 6 uM after 4 hrs by microarray assay relative to control
Method in brief: (§2)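 Microarray on RNA from duplicate HAEC wells given 3 μM EI4 or 6 μM PEIPC in M199 with 1% FBS for 4 h, or left untreated. Probes with detection p < 0.001 retained. Fold change is mean treated probe level over mean control probe level. Genes counted as regulated at ≥1.2-fold.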

Homo sapiens [6] = species: Homo sapiens; assay: Induction of CXCL6 expression in HAEC at 6 uM after 4 hrs by microarray assay relative to control; method in brief: as §2
Homo sapiens [7] = species: Homo sapiens; assay: Induction of MCP1 expression in HAEC at 3 uM after 4 hrs by qPCR analysis; method in brief: as §1
Homo sapiens [8] = species: Homo sapiens; assay: Induction of RelB expression in HAEC at 6 uM after 4 hrs by microarray assay relative to control; method in brief: as §2
Homo sapiens [9] = species: Homo sapiens; assay: Induction of VCAM-1 expression in HAEC at 6 uM after 4 hrs by microarray assay relative to control; method in brief: as §2
Homo sapiens [10] = species: Homo sapiens; assay: Induction of MCP1 expression in HAEC at 6 uM after 4 hrs by microarray assay relative to control; method in brief: as §2
Homo sapiens [11] = species: Homo sapiens; assay: Induction of E-selectin expression in HAEC at 6 uM after 4 hrs by qPCR analysis relative to control
Homo sapiens [12] = species: Homo sapiens; assay: Induction of IL-6 expression in HAEC at 6 uM after 4 hrs by microarray assay relative to control; method in brief: as §2
Homo sapiens [13] = species: Homo sapiens; assay: Induction of ICAM-1 expression in HAEC at 6 uM after 4 hrs by microarray assay relative to control; method in brief: as §2
Homo sapiens [14] = species: Homo sapiens; assay: Induction of NfKB1A expression in HAEC at 6 uM after 4 hrs by microarray assay relative to control; method in brief: as §2
Homo sapiens [15] = species: Homo sapiens; assay: Induction of IL-8 expression in HAEC at 6 uM after 4 hrs by microarray assay relative to control; method in brief: as §2
Homo sapiens [16] = species: Homo sapiens; assay: Induction of IL-8 expression in HAEC at 3 uM after 4 hrs by microarray assay relative to control; method in brief: as §2
Homo sapiens [17] = species: Homo sapiens; assay: Inhibition of IL-1beta-induced CXCL1 mRNA expression in HAEC at 3 uM treated 1 hr before IL-1beta stimulation measured after 4 hrs by qPCR analysis
Method in brief: (§3)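 RNA measured by qPCR. HAECs preincubated 1 h with 3 μM EI4, then exposed 4 h to 20 ng/mL IL-1β with EI still present. Value reported as percent reduction of the IL-1β-induced fold change.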

Homo sapiens [18] = species: Homo sapiens; assay: Induction of MCP1 expression in HAEC at 3 uM after 4 hrs by microarray assay relative to control; method in brief: as §2
Homo sapiens [19] = species: Homo sapiens; assay: Inhibition of IL-1beta-induced MCP-1 protein expression in HAEC at 3 uM treated 1 hr before IL-1beta stimulation measured after 4 hrs by ELISA
Method in brief: (§4)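 HAECs preincubated 1 h with 3 μM EI4, then given 20 ng/mL IL-1β plus EI for 4 h. MCP-1 in the medium measured by ELISA and compared with IL-1β alone; significance by p value.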

Homo sapiens [20] = species: Homo sapiens; assay: Induction of E-selectin expression in HAEC at 3 uM after 4 hrs by microarray assay relative to control; method in brief: as §2
[21] = Decrease of IL-8 protein expression in HAEC at 6 uM after 4 hrs by ELISA; details: Homo sapiens
Method in brief: (§5)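 HAECs kept overnight in M199 with 10% FBS, then left untreated or given increasing EI concentrations for 4 h in M199 with 1% FBS, triplicate wells. IL-8 and MCP-1 in the collected medium quantified by ELISA. Significance versus untreated control by Student t test.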

[22] = Decrease of MCP-1 protein expression in HAEC at 6 uM after 4 hrs by ELISA; details: Homo sapiens; method in brief: as §5
Homo sapiens [23] = species: Homo sapiens; assay: Inhibition of IL-1beta-induced E-selectin mRNA expression in HAEC at 3 uM treated 1 hr before IL-1beta stimulation measured after 4 hrs by qPCR analysis; method in brief: as §3
Homo sapiens [24] = species: Homo sapiens; assay: Induction of ICAM-1 expression in HAEC at 3 uM after 4 hrs by microarray assay relative to control; method in brief: as §2
Homo sapiens [25] = species: Homo sapiens; assay: Inhibition of IL-1beta-induced CXCL6 mRNA expression in HAEC at 3 uM treated 1 hr before IL-1beta stimulation measured after 4 hrs by qPCR analysis; method in brief: as §3
Homo sapiens [26] = species: Homo sapiens; assay: Inhibition of IL-1beta-induced VCAM-1 mRNA expression in HAEC at 3 uM treated 1 hr before IL-1beta stimulation measured after 4 hrs by qPCR analysis; method in brief: as §3
Homo sapiens [27] = species: Homo sapiens; assay: Induction of CXCL1 expression in HAEC at 3 uM after 4 hrs by microarray assay relative to control; method in brief: as §2
Homo sapiens [28] = species: Homo sapiens; assay: Induction of RelB expression in HAEC at 3 uM after 4 hrs by microarray assay relative to control; method in brief: as §2
Homo sapiens [29] = species: Homo sapiens; assay: Inhibition of IL-1beta-induced MCP-1 mRNA expression in HAEC at 3 uM treated 1 hr before IL-1beta stimulation measured after 4 hrs by qPCR analysis; method in brief: as §3
Homo sapiens [30] = species: Homo sapiens; assay: Inhibition of IL-1beta-induced ICAM-1 mRNA expression in HAEC at 3 uM treated 1 hr before IL-1beta stimulation measured after 4 hrs by qPCR analysis; method in brief: as §3
Homo sapiens [31] = species: Homo sapiens; assay: Induction of VCAM-1 expression in HAEC at 3 uM after 4 hrs by microarray assay relative to control; method in brief: as §2
Homo sapiens [32] = species: Homo sapiens; assay: Induction of IL-8 protein expression in HAEC at 0.75 to 1.5 uM after 4 hrs by ELISA; method in brief: as §5
Homo sapiens [33] = species: Homo sapiens; assay: Induction of NfKB1A expression in HAEC at 3 uM after 4 hrs by microarray assay relative to control; method in brief: as §2
Homo sapiens [34] = species: Homo sapiens; assay: Inhibition of IL-1beta-induced MCP-1 protein expression in HAEC at 3 uM co-treated with IL-1beta measured after 4 hrs by ELISA; method in brief: as §4
Homo sapiens [35] = species: Homo sapiens; assay: Induction of CXCL6 expression in HAEC at 3 uM after 4 hrs by microarray assay relative to control; method in brief: as §2
Homo sapiens [36] = species: Homo sapiens; assay: Inhibition of IL-1beta-induced IL-6 mRNA expression in HAEC at 3 uM treated 1 hr before IL-1beta stimulation measured after 4 hrs by qPCR analysis; method in brief: as §3
Homo sapiens [37] = species: Homo sapiens; assay: Induction of IL-6 expression in HAEC at 3 uM after 4 hrs by microarray assay relative to control; method in brief: as §2

In the case of `CCCCC/C=C\C[C@H]1/C(=C\[C@@H]2O[C@H]2CCCC(=O)O)C(=O)C[C@H]1O`, the Activity (Homo sapiens [1]) is reported as “Active”, the Activity (Homo sapiens [2]) is reported as “Active” and the Activity (Homo sapiens [3]) is reported as “Active”. The Activity (Homo sapiens [4]) was “Active”.
For `CCCCC/C=C\C[C@@H]1/C(=C\C2O[C@@H]2CCCC(=O)O)C(=O)CC1O` (single isomer, unassigned), the Activity (Homo sapiens [1]) was “Active”, the Activity (Homo sapiens [2]) was “Active” and the Activity (Homo sapiens [3]) was “Active”. For the same molecule, the Activity (Homo sapiens [4]) was “Active”.
With `CCCCC/C=C\CC1/C(=C\C2OC2CCCC(=O)OC(COC(=O)CCCCCCCCCCCCCCC)COP(=O)([O-])OCC[N+](C)(C)C)C(=O)CC1O` (stereo not drawn) the fold change (FC) (Homo sapiens [5]) was 4.8, the fold change (FC) (Homo sapiens [6]) was 1.4 and the Activity (Homo sapiens [7]) was “Active”. It also gave a fold change (FC) (Homo sapiens [8]) of 4.2, a fold change (FC) (Homo sapiens [9]) of 1.2 and a fold change (FC) (Homo sapiens [10]) of 13. For the same molecule, the Activity (Homo sapiens [1]) was “Active”, the fold change (FC) (Homo sapiens [11]) was 2.38 and the fold change (FC) (Homo sapiens [12]) was 2.2. For the same molecule, the Activity (Homo sapiens [2]) was “Active”, the fold change (FC) (Homo sapiens [13]) was 2.3 and the fold change (FC) (Homo sapiens [14]) was 4. For the same molecule, the fold change (FC) (Homo sapiens [15]) was 17.
With `CCCCC/C=C\C[C@H]1/C(=C\[C@@H]2O[C@H]2CCCC(=O)O)C(=O)C[C@@H]1O` the Activity (Homo sapiens [7]) was “Active”, the Activity (Homo sapiens [1]) was “Active” and the Activity (Homo sapiens [2]) was “Active”. For the same molecule, the Activity (Homo sapiens [3]) was “Active” and the Activity (Homo sapiens [4]) was “Active”.
In the case of `CCCCC/C=C\C[C@@H]1/C(=C\[C@H]2O[C@@H]2CCCC(=O)O)C(=O)C[C@H]1O`, the fold change (FC) (Homo sapiens [16]) is reported as 3, the inhibition (Homo sapiens [17]) is reported as 53.4% and the fold change (FC) (Homo sapiens [18]) is reported as 0.2. The Activity (Homo sapiens [7]) was “Active”, the inhibition (Homo sapiens [19]) was “Active” and the fold change (FC) (Homo sapiens [20]) was 0.21. For the same molecule, the Activity [21] was “Active”, the Activity [22] was “Active” and the inhibition (Homo sapiens [23]) was 69.5%. For the same molecule, the Activity (Homo sapiens [1]) was “Active”, the fold change (FC) (Homo sapiens [24]) was 0.75 and the inhibition (Homo sapiens [25]) was 87.6%. It also gave an inhibition (Homo sapiens [26]) of 92.1%, a fold change (FC) (Homo sapiens [27]) of 1.3 and a fold change (FC) (Homo sapiens [28]) of 0.8. The inhibition (Homo sapiens [29]) was 79.6%, the inhibition (Homo sapiens [30]) was 52.3% and the Activity (Homo sapiens [2]) was “Active”. The fold change (FC) (Homo sapiens [31]) was 0.27, the Activity (Homo sapiens [32]) was “Active” and the fold change (FC) (Homo sapiens [33]) was 0.79. For the same molecule, the inhibition (Homo sapiens [34]) was “Active”, the fold change (FC) (Homo sapiens [35]) was 0.59 and the Activity (Homo sapiens [3]) was “Active”. The inhibition (Homo sapiens [36]) was 76%, the fold change (FC) (Homo sapiens [37]) was 0.6 and the Activity (Homo sapiens [4]) was “Active”.
